{"data": "Experimental data of several laboratories", "note": "Lines come from different studies, so protocols differ."}
{"Compound": "CC1(C)NC(=O)N(c2ccc(F)c(Br)c2)C1=O", "test system": "male Swiss mouse, plasma", "setting": "oral, 100 mg/kg, 24 h", "concentration": "12500 ng/mL"}
{"Compound": "O=C1CCC(N2Cc3cc(C4CCN(Cc5ccccc5)CC4)ccc3C2=O)C(=O)N1 (stereo not drawn)", "test system": "male CD-1 mouse, plasma", "setting": "intravenous, 1 mg/kg, 15 min", "concentration": "136 ng/mL"}
{"Compound": "CC(C)c1cc(C(=O)NCCN)c2cnn(C(C)C)c2n1", "test system": "female BALB/c mouse, plasma", "setting": "intraperitoneal, 50 mg/kg, 1 h", "concentration": "2860 ng/mL"}
{"Compound": "CC1(C)NC(=O)N(c2ccc(F)c(S(C)(=O)=O)c2)C1=O", "test system": "male Swiss mouse, plasma", "setting": "oral, 100 mg/kg, 24 h", "concentration": "130 ng/mL"}
{"Compound": "Cc1ccc2c(c1)C(=O)[C@]1(O)CCN(c3ccc4nc(C)ccc4c3)C1=N2", "test system": "mouse, brain", "setting": "subcutaneous, 10 mg/kg, 30 min, single dose", "concentration": "3.7 µM"}
{"Compound": "CC(C)n1ncc2c(C(=O)NCC3(C)CNC3)cc(C3CC3)nc21", "test system": "female BALB/c mouse, plasma", "setting": "intraperitoneal, 50 mg/kg, 4 h", "concentration": "1230 ng/mL"}
{"Compound": "CC(C)(C)S(=O)(=O)c1cc2c(Nc3ccc4scnc4c3)ncnc2cc1OCCOP(=O)(O)O", "test system": "BALB/c mouse, plasma", "setting": "oral, 10 mg/kg, 30 min", "concentration": "1150 ng/mL"}
{"Compound": "Cc1nc2ccc(OCc3ccc(C(F)(F)F)cc3)cc2[nH]1", "test system": "male BALB/c mouse, brain", "setting": "intravenous, 1 mg/kg, 72 h", "concentration": "2.9 ng/g"}
{"Compound": "NCc1cc2c(cc1F)C(=O)N(C1CCC(=O)NC1=O)C2 (stereo not drawn)", "test system": "male CD-1 mouse, plasma", "setting": "oral, 10 mg/kg, 40.2 min", "concentration": "85.3 ng/mL"}
